Screens as filed in PubChem BioAssay.
PolyA inhibitor: yeast polyadenylation inhibition; 300,000 compounds, 0.02% hits; AID 1875; activity score, % at 12 µM; S. cerevisiae SKY197-pL101 polyadenylation reporter, beta-gal luminescence; efflux-impaired pdr1/pdr3 knockout yeast; score 100 = 6 SD above DMSO;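 active means lowest replicate activity score at least 50, where 100 means six control SD above control mean; inconclusive means lowest score under 50 but half or more replicates reach 50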;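 further: yeast exposed to compound for 9 h at 30 °C; higher score means more reporter readthrough which indicates perturbed polyadenylation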
T cruzi inh: blocks replication of Trypanosoma cruzi; inhibition, % (no concentration beside the values); 300,000 compounds, 1.4% hits; AID 1885; T. cruzi beta-gal in NIH3T3, luminescence, 90 h;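 active means mean inhibition across valid replicates above about 55%, limit read from the data; inconclusive means mean below that limit but half or more replicates reach it; inactive means mean below it, under half of replicates reach it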;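 further: signal also drops with host cell toxicity which is not excluded here; higher percent means less beta-gal luminescence so fewer parasites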
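Material: NIH/3T3 host cells with β-galactosidase reporter T. cruzi; Input: 5,000 host fibroblasts per well; Medium: DMEM, 2% fetal bovine serum; Compound: 50 nL DMSO compound solution per well; Schedule: 3 h host attachment, then at least 90 h co-culture; Detection: luminescent β-galactosidase signal after 60 min lysis.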
Calb FLC: affects C. albicans growth with fluconazole; C. albicans CaCi-2 (fluconazole-resistant clinical isolate) + fluconazole, Alamar Blue growth, 48 h; growth inhibition, % (test concentration not listed); 300,000 compounds, 0.57% hits;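 active means growth inhibition above about 58% in most replicates, limit read from the data, passing the limit was not always enough; inconclusive means exactly half the replicates above a set limit; inactive means most replicates below a set limit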;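 further: all wells also contain fluconazole at 8 µg/ml as a sub-toxic cotreatment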
CSC inhib: cancer stem cell inhibition. cancer stem cell-like cells viability, luminescence. inhibition, % at 7.5 µM. 300,000 compounds, 1.1% hits. AID 2717; in the data active means inhibition above about 75%; inconclusive means no clear call, values can overlap the other calls; tested in HMLE shEcad cells
HIF act: HIF pathway transcriptional activation; U2OS HRE-luciferase reporter, luminescence; normalized: DMSO 0%, desferrioxamine 100%; activation, % at 7.5 µM (by protocol); 300,000 compounds, 0.32% hits;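 active means mean activation of at least 10% of the iron chelator positive control signal, with at least half of replicates also reaching 10%; inconclusive means mean and replicate majority disagree about reaching 10%; inactive means mean and most replicates under 10%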
Beta cell apopt: beta cell apoptosis inhibition; AID 435005; 300,000 compounds, 0.8% hits; INS-1E cytokine-induced death, ATP luminescence, 48 h; percent of positive-control rescue, neutral wells zero; protection from apoptosis, % (concentration not given with the values);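 active means Every replicate reaches about 75%, or at least half do and their mean reaches it too, limit read from the data; inconclusive means At least half of replicates reach the limit but their mean does not; inactive means Under half of replicates reach the limit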;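 further: higher means more ATP so stronger rescue from cytokine killing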
Numbers stand for hits; – = inactive; ? = inconclusive; · = not tested or not shown. The list is not random: actives were taken first. Their share in the collection is about 3.1%.

SMILES | PolyA inhibitor | T cruzi inh | Calb FLC | CSC inhib | HIF act | Beta cell apopt
COc1ccc(OC)c(-c2nc(CN3CCCCC3c3cccnc3)c(C)o2)c1 (stereo not drawn) | – | 59 | – | – | – | –
O=S(=O)(c1ccc(-c2csc(-c3cccnc3)n2)cc1)N1CCCCC1 | – | 65.8 | – | – | – | –
COc1ccccc1C1CCN(Cc2ccc3ccccc3c2)CC1 | – | 58.5 | – | – | – | –
CN(C)CCN(C(=O)c1ccc(S(=O)(=O)N(C)c2ccccc2)cc1)c1nc2ccc(Cl)cc2s1 | – | 62.7 | – | – | – | –
CCOC(=O)c1cc2c(=O)n3ccccc3nc2n(C(C)C)c1=NC(=O)c1c(-c2ccccc2Cl)noc1C | – | 63 | – | – | – | –
CCC(C)Sc1cccc(-c2nc3cc(C)ccn3c2NCc2ccccc2)c1 (stereo not drawn) | – | – | – | 122.6 | – | –
CCCCNC(=O)Nc1nnc(C(C)(C)C)s1 | – | – | – | – | – | –
CCc1ccc(CN(C)C(=O)c2cc(COc3cccc4cnccc34)on2)cc1 | – | – | – | – | – | 77.7
CCOCCCNC(=O)CCc1ccc(-n2cnc3cccnc32)cc1 | – | – | – | – | – | –
Cc1ccc(NC(=O)CCN2CCN(C/C=C/c3ccccc3)CC2)cc1 | · | · | · | – | · | –
O=C(COc1ccccc1[N+](=O)[O-])N/N=C/C=C/c1ccco1 | – | – | – | – | – | –
c1ccc(Nc2nc(NCc3ccco3)c3ccccc3n2)cc1 | – | – | – | – | – | 81
Cn1c(=O)cc(OCCCC(=O)Nc2cccnc2)c2ccccc21 | – | – | 111 | – | – | –
Cc1cc(C)nc(OC(C(=O)O)C(OCCc2ccccc2)(c2ccc(F)cc2)c2ccc(F)cc2)n1 (stereo not drawn) | ? | – | – | – | – | –
COc1ccc(N(C(=O)CCl)C(C(=O)NC2CCCCC2)c2cccnc2)cc1 (stereo not drawn) | – | – | – | – | – | –
O=C(c1cc(COc2c(F)cccc2F)on1)N1CCC(c2ccccc2Cl)C1 (stereo not drawn) | – | – | ? | – | – | –
COc1ccccc1OCC(=O)NCCSCc1cccc(Cl)c1 | – | – | – | – | – | –
Cc1ccc(CN2CCN(Cc3ccc4cc(F)ccc4n3)CC2CCO)o1 (stereo not drawn) | – | – | – | – | – | –
O=C(COc1ccc2c(c1)CCC2)N1CCN(c2cccc(C(F)(F)F)c2)CC1 | ? | – | 112 | – | – | –
CCOC(=O)c1sc(N=NC2=C(O)CC(C)(C)CC2=O)c(C(=O)OCC)c1C | – | – | – | – | – | –
